Results: ChEMBL document CHEMBL2401717, “Synthesis and bioactive evaluation of novel hybrids of metronidazole and berberine as new type of antimicrobial agents and their transportation behavior by human serum albumin” (Bioorg Med Chem, 2013)
Values after ≈ are worked out from the molar mass of the structure shown.

Key:
Shigella dysenteriae = test: Antibacterial activity against Shigella dysenteriae after 24 hrs by twofold broth dilution method; type: functional
Procedure, shortened: (§1)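 MIC by NCCLS-recommended twofold broth microdilution, run in triplicate. Strains: B. subtilis ATCC6633, E. coli DH52, M. luteus ATCC4698, P. vulgaris ATCC6896, S. dysenteriae, S. aureus ATCC25923, MRSA N315, C. albicans ATCC76615, C. mycoderma. References were chloromycin, norfloxacin and berberine for bacteria, and fluconazole for fungi.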

Bacillus subtilis = test: Antibacterial activity against Bacillus subtilis after 24 hrs by twofold broth dilution method; type: functional; procedure, shortened: as §1
Staphylococcus aureus [1] = test: Antibacterial activity against methicillin-resistant Staphylococcus aureus N315 after 24 hrs by twofold broth dilution method; type: functional; settings: N315, 24 h; procedure, shortened: as §1
Candida = test: Antifungal activity against Candida mycoderma after 24 hrs by twofold broth dilution method; type: functional; procedure, shortened: as §1
Pseudomonas aeruginosa = test: Antibacterial activity against Pseudomonas aeruginosa after 24 hrs by twofold broth dilution method; type: functional
Procedure, shortened: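 Twofold broth dilution in 96-well microplates following NCCLS guidance; MIC read as the endpoint; tests run in triplicate.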

Escherichia coli = test: Antibacterial activity against Escherichia coli DH52 after 24 hrs by twofold broth dilution method; type: functional; settings: DH52, 24 h; procedure, shortened: as §1
Candida albicans = test: Antifungal activity against Candida albicans after 24 hrs by twofold broth dilution method; type: functional; procedure, shortened: as §1
Micrococcus luteus = test: Antibacterial activity against Micrococcus luteus ATCC 4698 after 24 hrs by twofold broth dilution method; type: functional; settings: ATCC 4698, 24 h; procedure, shortened: as §1
Staphylococcus aureus [2] = test: Antibacterial activity against Staphylococcus aureus ATCC 25923 after 24 hrs by twofold broth dilution method; type: functional; settings: ATCC 25923, 24 h; procedure, shortened: as §1
Proteus vulgaris = test: Antibacterial activity against Proteus vulgaris after 24 hrs by twofold broth dilution method; type: functional; procedure, shortened: as §1
[3] = Stability of the compound at pH 6.5 to 8.5 after 30 mins by UV spectrophotometry; type: physicochemical; settings: buffer, pH 6.5, 0.5 h
Procedure, shortened: (§2)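 Stability followed by UV spectrometry across pH 6.5–8.5 and temperatures 30–80 °C.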

[4] = Octanol-water partition coefficient, log P of the compound after 24 hrs by UV-Vis spectrophotometry; type: physicochemical
[5] = Solubility of the compound in phosphate buffer at pH 7.5 after 20 hrs by UV spectrophotometry; type: physicochemical
Procedure, shortened: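 Phosphate buffer pH 7.5 added to solid; suspension sonicated 10 min, then shaken at room temperature for 20 h and centrifuged. Supernatant concentration read by UV absorbance against a regression calibration curve (278 and 340 nm).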

[6] = Stability of the compound at 30 to 80 degC after 30 mins by UV spectrophotometry; type: physicochemical; settings: 0.5 h; procedure, shortened: as §2

In the case of `O=[N+]([O-])c1cncn1CCN(CCBr)Cc1ccc(Cl)c(Cl)c1`, the MIC (Shigella dysenteriae) is reported as 8 µg/mL (≈ 19 µM), the MIC (Bacillus subtilis) is reported as 32 µg/mL (≈ 75.8 µM) and the MIC (Staphylococcus aureus [1]) is reported as 32 µg/mL (≈ 75.8 µM). The MIC (Candida) was 128 µg/mL (≈ 303 µM), the MIC (Pseudomonas aeruginosa) was 16 µg/mL (≈ 37.9 µM) and the MIC (Escherichia coli) was 16 µg/mL (≈ 37.9 µM). The MIC (Candida albicans) was 16 µg/mL (≈ 37.9 µM), the MIC (Micrococcus luteus) was 128 µg/mL (≈ 303 µM) and the MIC (Staphylococcus aureus [2]) was 32 µg/mL (≈ 75.8 µM). For the same compound, the MIC (Proteus vulgaris) was 32 µg/mL (≈ 75.8 µM).
With `O=[N+]([O-])c1cncn1CCN(CCBr)Cc1ccccc1Cl` the MIC (Shigella dysenteriae) was 16 µg/mL (≈ 41.3 µM), the MIC (Bacillus subtilis) was 8 µg/mL (≈ 20.6 µM) and the MIC (Staphylococcus aureus [1]) was 16 µg/mL (≈ 41.3 µM). For the same compound, the MIC (Candida) was 32 µg/mL (≈ 82.5 µM), the MIC (Pseudomonas aeruginosa) was 16 µg/mL (≈ 41.3 µM) and the MIC (Escherichia coli) was 8 µg/mL (≈ 20.6 µM). The MIC (Candida albicans) was 8 µg/mL (≈ 20.6 µM), the MIC (Micrococcus luteus) was 64 µg/mL (≈ 165 µM) and the MIC (Staphylococcus aureus [2]) was 8 µg/mL (≈ 20.6 µM). It also gave an MIC (Proteus vulgaris) of 16 µg/mL (≈ 41.3 µM).
Compound `O=[N+]([O-])c1cncn1CCN(CCBr)Cc1cccc(Cl)c1` has an MIC (Shigella dysenteriae) of 256 µg/mL (≈ 660 µM), an MIC (Bacillus subtilis) of 64 µg/mL (≈ 165 µM) and an MIC (Staphylococcus aureus [1]) of 64 µg/mL (≈ 165 µM). It also gave an MIC (Candida) of 64 µg/mL (≈ 165 µM), an MIC (Pseudomonas aeruginosa) of 32 µg/mL (≈ 82.5 µM) and an MIC (Escherichia coli) of 64 µg/mL (≈ 165 µM). It also gave an MIC (Candida albicans) of 64 µg/mL (≈ 165 µM), an MIC (Micrococcus luteus) of 64 µg/mL (≈ 165 µM) and an MIC (Staphylococcus aureus [2]) of 16 µg/mL (≈ 41.3 µM). It also gave an MIC (Proteus vulgaris) of 256 µg/mL (≈ 660 µM).
`O=[N+]([O-])c1cncn1CCN(CCBr)Cc1ccc(Cl)cc1` gave an MIC (Shigella dysenteriae) of 256 µg/mL (≈ 660 µM), an MIC (Bacillus subtilis) of 64 µg/mL (≈ 165 µM) and an MIC (Staphylococcus aureus [1]) of 128 µg/mL (≈ 330 µM). The MIC (Candida) was 128 µg/mL (≈ 330 µM), the MIC (Pseudomonas aeruginosa) was 64 µg/mL (≈ 165 µM) and the MIC (Escherichia coli) was 128 µg/mL (≈ 330 µM). The MIC (Candida albicans) was 64 µg/mL (≈ 165 µM), the MIC (Micrococcus luteus) was 128 µg/mL (≈ 330 µM) and the MIC (Staphylococcus aureus [2]) was 64 µg/mL (≈ 165 µM). The MIC (Proteus vulgaris) was 256 µg/mL (≈ 660 µM).
For `COc1ccc2cc3[n+](cc2c1OCCN(CCn1c([N+](=O)[O-])cnc1C)Cc1ccc(F)cc1F)CCc1cc2c(cc1-3)OCO2.[Cl-]`, the MIC (Shigella dysenteriae) was 256 µg/mL, the MIC (Bacillus subtilis) was 64 µg/mL and the Stability [3] was “Stable”. It also gave a logP at 24 h [4] of -0.34, an MIC (Staphylococcus aureus [1]) of 16 µg/mL and an MIC (Candida) of 128 µg/mL. It also gave an MIC (Pseudomonas aeruginosa) of 128 µg/mL, an MIC (Escherichia coli) of 128 µg/mL and a solubility at 20 h [5] of 60.6 µg/mL. The MIC (Candida albicans) was 64 µg/mL, the MIC (Micrococcus luteus) was 128 µg/mL and the Stability [6] was “Stable”. For the same compound, the MIC (Staphylococcus aureus [2]) was 16 µg/mL and the MIC (Proteus vulgaris) was 64 µg/mL.
With `COc1ccc2cc3[n+](cc2c1OCCN(CCn1cnc([N+](=O)[O-])c1)Cc1ccc(F)cc1F)CCc1cc2c(cc1-3)OCO2.[Cl-]` the MIC (Shigella dysenteriae) was 4 µg/mL, the MIC (Bacillus subtilis) was 32 µg/mL and the Stability [3] was “Stable”. For the same compound, the logP at 24 h [4] was 0.5, the MIC (Staphylococcus aureus [1]) was 32 µg/mL and the MIC (Candida) was 8 µg/mL. It also gave an MIC (Pseudomonas aeruginosa) of 16 µg/mL, an MIC (Escherichia coli) of 16 µg/mL and a solubility at 20 h [5] of 94 µg/mL. For the same compound, the MIC (Candida albicans) was 16 µg/mL, the MIC (Micrococcus luteus) was 16 µg/mL and the Stability [6] was “Stable”. For the same compound, the MIC (Staphylococcus aureus [2]) was 16 µg/mL and the MIC (Proteus vulgaris) was 16 µg/mL.
In the case of `COc1ccc2cc3[n+](cc2c1OCCN(CCn1cnc([N+](=O)[O-])c1)Cc1ccc(Cl)c(Cl)c1)CCc1cc2c(cc1-3)OCO2.[Cl-]`, the MIC (Shigella dysenteriae) is reported as 4 µg/mL, the MIC (Bacillus subtilis) is reported as 32 µg/mL and the Stability [3] is reported as “Stable”. The logP at 24 h [4] was 0.53, the MIC (Staphylococcus aureus [1]) was 64 µg/mL and the MIC (Candida) was 64 µg/mL. For the same compound, the MIC (Pseudomonas aeruginosa) was 16 µg/mL, the MIC (Escherichia coli) was 16 µg/mL and the solubility at 20 h [5] was 88.5 µg/mL. The MIC (Candida albicans) was 16 µg/mL, the MIC (Micrococcus luteus) was 16 µg/mL and the Stability [6] was “Stable”. The MIC (Staphylococcus aureus [2]) was 16 µg/mL and the MIC (Proteus vulgaris) was 16 µg/mL.
In the case of `COc1ccc2cc3[n+](cc2c1OCCN(CCn1cnc([N+](=O)[O-])c1)Cc1ccccc1Cl)CCc1cc2c(cc1-3)OCO2.[Cl-]`, the MIC (Shigella dysenteriae) is reported as 16 µg/mL, the MIC (Bacillus subtilis) is reported as 4 µg/mL and the Stability [3] is reported as “Stable”. For the same compound, the logP at 24 h [4] was 0.51, the MIC (Staphylococcus aureus [1]) was 16 µg/mL and the MIC (Candida) was 128 µg/mL. The MIC (Pseudomonas aeruginosa) was 16 µg/mL, the MIC (Escherichia coli) was 16 µg/mL and the solubility at 20 h [5] was 95.1 µg/mL. The MIC (Candida albicans) was 8 µg/mL, the MIC (Micrococcus luteus) was 16 µg/mL and the Stability [6] was “Stable”. It also gave an MIC (Staphylococcus aureus [2]) of 4 µg/mL and an MIC (Proteus vulgaris) of 64 µg/mL.
For `COc1ccc2cc3[n+](cc2c1OCCN(CCn1cnc([N+](=O)[O-])c1)Cc1cccc(Cl)c1)CCc1cc2c(cc1-3)OCO2.[Cl-]`, the MIC (Shigella dysenteriae) was 256 µg/mL, the MIC (Bacillus subtilis) was 32 µg/mL and the Stability [3] was “Stable”. It also gave a logP at 24 h [4] of 0.57, an MIC (Staphylococcus aureus [1]) of 32 µg/mL and an MIC (Candida) of 32 µg/mL. The MIC (Pseudomonas aeruginosa) was 64 µg/mL, the MIC (Escherichia coli) was 32 µg/mL and the solubility at 20 h [5] was 50.8 µg/mL. The MIC (Candida albicans) was 16 µg/mL, the MIC (Micrococcus luteus) was 64 µg/mL and the Stability [6] was “Stable”. For the same compound, the MIC (Staphylococcus aureus [2]) was 8 µg/mL and the MIC (Proteus vulgaris) was 64 µg/mL.
With `COc1ccc2cc3[n+](cc2c1OCCN(CCn1cnc([N+](=O)[O-])c1)Cc1ccc(Cl)cc1)CCc1cc2c(cc1-3)OCO2.[Cl-]` the MIC (Shigella dysenteriae) was 128 µg/mL, the MIC (Bacillus subtilis) was 64 µg/mL and the Stability [3] was “Stable”. For the same compound, the logP at 24 h [4] was 0.48, the MIC (Staphylococcus aureus [1]) was 64 µg/mL and the MIC (Candida) was 16 µg/mL. For the same compound, the MIC (Pseudomonas aeruginosa) was 64 µg/mL, the MIC (Escherichia coli) was 64 µg/mL and the solubility at 20 h [5] was 64.8 µg/mL. For the same compound, the MIC (Candida albicans) was 64 µg/mL, the MIC (Micrococcus luteus) was 32 µg/mL and the Stability [6] was “Stable”. For the same compound, the MIC (Staphylococcus aureus [2]) was 32 µg/mL and the MIC (Proteus vulgaris) was 64 µg/mL.
With `COc1ccc2cc3[n+](cc2c1OCCN(CCn1cncc1[N+](=O)[O-])Cc1ccc(Cl)c(Cl)c1)CCc1cc2c(cc1-3)OCO2.[Cl-]` the MIC (Shigella dysenteriae) was 2 µg/mL, the MIC (Bacillus subtilis) was 16 µg/mL and the Stability [3] was “Stable”. It also gave a logP at 24 h [4] of 0.55, an MIC (Staphylococcus aureus [1]) of 16 µg/mL and an MIC (Candida) of 64 µg/mL. The MIC (Pseudomonas aeruginosa) was 8 µg/mL, the MIC (Escherichia coli) was 8 µg/mL and the solubility at 20 h [5] was 80.8 µg/mL. For the same compound, the MIC (Candida albicans) was 8 µg/mL, the MIC (Micrococcus luteus) was 32 µg/mL and the Stability [6] was “Stable”. For the same compound, the MIC (Staphylococcus aureus [2]) was 8 µg/mL and the MIC (Proteus vulgaris) was 16 µg/mL.
In the case of `COc1ccc2cc3[n+](cc2c1OCCN(CCn1cncc1[N+](=O)[O-])Cc1cccc(Cl)c1)CCc1cc2c(cc1-3)OCO2.[Cl-]`, the MIC (Shigella dysenteriae) is reported as 256 µg/mL, the MIC (Bacillus subtilis) is reported as 32 µg/mL and the Stability [3] is reported as “Stable”. It also gave a logP at 24 h [4] of 0.54, an MIC (Staphylococcus aureus [1]) of 16 µg/mL and an MIC (Candida) of 32 µg/mL. The MIC (Pseudomonas aeruginosa) was 16 µg/mL, the MIC (Escherichia coli) was 32 µg/mL and the solubility at 20 h [5] was 71.3 µg/mL. For the same compound, the MIC (Candida albicans) was 32 µg/mL, the MIC (Micrococcus luteus) was 32 µg/mL and the Stability [6] was “Stable”. The MIC (Staphylococcus aureus [2]) was 4 µg/mL and the MIC (Proteus vulgaris) was 64 µg/mL.
